Hits are enriched below; roughly 2.9% of the tested compounds scored in any of these assays.
SIAE primary: human SIAE inhibition, primary screen. Q9HAT2. SIAE FP-Rh probe binding, fluorescence polarization. inhibition, % at 9.66 µM. 370,000 tested, 0.69% active;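 active means inhibition above a cutoff: mean of compounds within the control limits plus 3 SD of those, cut at about 17% in these data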;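 further: 0% = plate median of compound wells and 100% = probe without SIAE protein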
TCR CD3 inh: human TCR-CD3 binding inhibition | TAMRA-labeled TCR probe fluorescence, biochemical | inhibition, % at 9.4 µM | 360,000 tested, 0.37% active | AID 651800; in the data active means inhibition above about 19%;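 further: recombinant mutant TCR 2C K166C tagged with TAMRA read by polarization; 0% = receptor in buffer alone and 100% = receptor with positive control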
PRMT1 FP inh: blocks human protein arginine methyltransferase 1 | Q99873 | 370,000 tested, 1.3% active | inhibition, % at 2.79 µM | recombinant PRMT1, activity-based probe fluorescence polarization;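 active means inhibition above about 21% made by adding two undisclosed values, limit read from the data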
mABHD4 FP: ABHD4 (mouse) inhibition, primary FP screen | 370,000 tested, 0.54% active | Q8VD66 | inhibition, % at 8.92 µM | purified mABHD4, FP-Rh probe fluorescence polarization | AID 720543;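 active means inhibition exceeding the mean over every tested compound plus 3 SD, cut at about 30% in these data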;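 further: 0% = plate median of compound wells and 100% = S159A mutant with DMSO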
Target sequence (Q8VD66 whole entry, looked up): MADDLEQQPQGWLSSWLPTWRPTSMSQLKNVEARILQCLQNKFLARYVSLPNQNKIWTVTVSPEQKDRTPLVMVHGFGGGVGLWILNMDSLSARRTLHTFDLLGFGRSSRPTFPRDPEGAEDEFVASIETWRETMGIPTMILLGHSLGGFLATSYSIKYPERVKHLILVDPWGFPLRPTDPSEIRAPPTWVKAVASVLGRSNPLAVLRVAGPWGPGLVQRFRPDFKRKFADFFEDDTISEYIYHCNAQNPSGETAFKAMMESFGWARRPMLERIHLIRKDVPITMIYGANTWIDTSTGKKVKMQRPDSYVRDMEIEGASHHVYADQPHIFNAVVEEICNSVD
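Doses – 8.92 µM, single dose · Material – wild-type mouse ABHD4 protein · Replication – single well per compound (singlicate) · Measure – percent inhibition of probe binding, normalized to plate controls · Schedule – 45 min compound pre-incubation plus 60 min probe step, 25 °C · Detection – fluorescence polarization with parallel and perpendicular emission, 525/598 nm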
ATG4B inhibitor: ATG4B (human) cysteine protease inhibition. 340,000 tested, 0.51% active. ATG4B cleavage of LC3-PLA2, NBD-HPC fluorescence, 1 h. Q9Y4P1. inhibition, % at 8.33 µM; in the data active means inhibition above about 40%
HTRA1 inhibitor: blocks human HTRA1 serine peptidase | recombinant HTRA1, FP-rhodamine activity-based probe, fluorescence polarization | AID 504803 | 340,000 tested, 0.5% active | Q92743 | inhibition, % at 5.96 µM; in the data active means inhibition above about 36%;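 further: 0% = enzyme with DMSO and 100% = wells lacking enzyme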
SIAE confirm: human SIAE inhibition, confirmation | inhibition, % at 9.66 µM | SIAE FP-Rh activity-based probe, fluorescence polarization | 2,300 tested, 13% active | shares compounds with SIAE primary | AID 1117263;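 active means mean inhibition of the replicates above the hit cutoff set in the primary screen, cut at about 17% in these data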;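 further: 0% = SIAE with DMSO and probe and 100% = probe without SIAE; inhibitors lower polarization as more probe stays unbound to SIAE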
* hit, by the source's call; x = not tested or not shown.

SMILES	SIAE primary	TCR CD3 inh	PRMT1 FP inh	mABHD4 FP	ATG4B inhibitor	HTRA1 inhibitor	SIAE confirm
CC(C)(C)CSc1nnc(-c2cccnc2)n1Cc1ccccc1	7	x	-3	-1	x	x	x
O=C(Cn1ccc(NC(=O)OCc2ccccc2)nc1=O)NCC1CCCO1 (configuration not stated)	18*	8	-2	7	-6	0	1
S=C1NC(c2ccccc2)N2C(=S)NC(c3ccccc3)N12 (configuration not stated)	7	0	16	5	-4	3	x
Cc1ncc(CO)c(/C=N/NC(=S)Nc2ccc(C(C)C)cc2)c1O	18*	14	1	11	-5	29	15
COC(=O)C1C(=O)c2c(n[nH]c2C)CC1(C)C (configuration not stated)	19*	4	-3	-1	-8	7	1
c1ccc(-c2ccc3c(c2)NCCN3)cc1	17*	-7	-2	13	-1	16	3
CCc1ccccc1NCC(=O)Nc1ccc(Cl)c(C(F)(F)F)c1	27*	0	-1	-16	19	5	11
CNc1oc(Cc2cccc3ccccc23)nc1C#N	18*	-1	-5	-2	-7	1	2
C#CCONC(=O)c1cc(OCC(F)(F)F)ccc1OCC(F)(F)F	18*	0	-2	5	-1	-1	0
CC(=O)Nc1ccc(S(=O)(=O)N2CCCC3CCCCC32)cc1 (configuration not stated)	22*	-4	1	-7	5	-7	-3
COc1ccc(S(=O)(=O)N2CCCCCC2)cc1C(=O)N1CCN(c2ccccc2O)CC1	20*	1	1	8	-1	-2	3
COc1cc(OC)c(NC(=O)N2CCOCC2)cc1Cl	25*	-4	-4	0	0	3	2
Cc1cc([N+](=O)[O-])nn1CCCC(=O)Nc1ccc(Cl)cc1Cl	-1	5	-1	-7	-7	3	x
CCOC(=O)c1ccc(NC(=S)N2CCN(S(C)(=O)=O)CC2)cc1	2	6	-3	2	-1	1	x
CCCC1CCC2(CCCN2CCOC(=O)Nc2cccc(Cl)c2)CC1 (configuration not stated)	1	x	-2	7	x	x	x
COc1ccc(OC)c(NC(=O)CSc2nc3[nH]c(=O)cc(O)c3s2)c1	19*	6	14	16	-1	-3	-3
COC(=O)[C@]12C[C@H](CC(=O)NCC34CC5CC(CC(C5)C3)C4)C(=O)N(Cc3cccc4ccccc34)C1=C[C@H](C(C)(C)C)O[C@@H]2C	3	x	2	1	x	x	x
Cc1cc2cc(CNC(=O)Cc3ccc([N+](=O)[O-])cc3)ccc2n1C	-1	5	-4	2	-8	29	x
CC(=O)c1ccc(NC(=O)Nc2ccc3c(c2)N(C)C(=O)CS3)cc1	-1	-1	-2	-8	-20	-4	x
CCOC(=O)[C@]12CCCC=C1N(CCCOC)C(=O)[C@@H]2CC(=O)N1CCCC1	-3	x	-2	-3	x	x	x
CCN(CC)CCOc1nc(C)nc2c1oc1ccccc12	18*	0	-3	0	-6	-3	3
COc1ccc(C(c2nnnn2-c2ccc(OC)cc2)N2CCN(C/C=C/c3ccccc3)CC2)cc1 (configuration not stated)	1	7	-5	0	x	x	x
Cc1c(/C=N/NC(=O)c2ccccc2O)c2ccccn2c1C(=O)c1ccc(F)cc1	37*	2	0	6	-3	10	-2
Cc1cc(NC(=O)c2ccc(Cn3nc(C)c(Br)c3C)o2)no1	10	0	0	-3	-9	-2	x
NC1=NC(=O)C(=Cc2ccccc2)S1	1	0	4	7	7	3	x
SMILES	SIAE primary	TCR CD3 inh	PRMT1 FP inh	mABHD4 FP	ATG4B inhibitor	HTRA1 inhibitor	SIAE confirm
Cc1ccc(CN2C(=O)N/C(=C/c3ccc(-c4ccc(C(=O)O)cc4)o3)C2=O)cc1	-2	0	13	5	13	-5	x
COC(=O)c1cn(C)c2ccc(S(=O)(=O)N(C)C3CCCCC3)cc2c1=O	20*	-6	-2	4	x	3	-4
COc1ccc(-c2nc(-c3ccc4c(c3)OCO4)[nH]c2-c2ccc(OC)cc2)cc1	19*	4	-1	13	36	7	0
COc1ccc(NCC(=O)N/N=C(\C)c2cc3ccccc3o2)cc1	18*	2	1	4	-5	1	8
Cc1sc2nc(CN3CCOCC3)nc(N3CCOCC3)c2c1C	21*	4	-1	5	2	2	6
CC(/C=C(\NC(=O)c1ccccc1)C(=O)N=Nc1c(O)[nH]c2ccc(C)cc12)=C\c1ccccc1	21*	5	2	4	0	-22	9
CC(=O)c1cccc(NC(=S)NCCCCc2ccccc2)c1	42*	1	1	-9	17	-35	47*
Cc1cccc(-c2nc(Nc3ccc(N4CCOCC4)cc3)c3ccccc3n2)c1	30*	-2	-1	9	-5	15	6
CCCCc1c(-c2ccccc2OC)ncn1Cc1cccc(OC)c1	20*	3	5	2	x	x	-4
CC(C)Sc1nc(SCC(=O)O)c2c3c(sc2n1)COC(C)(C)C3	3	-9	2	3	-5	4	x
CCN(CC)c1ccc(NC(=O)CSc2nnc(-c3ccc(Cl)cc3)n2Cc2ccco2)cc1	0	x	-1	17	x	x	x
O=C(NC1CC[C@@]23CCCN2C(=O)CCC[C@H]3C1)c1ccccc1 (some centres not stated)	-1	x	-3	-4	x	x	x
CC(C)CNC(=O)OCc1cn(Cc2ccccc2C(F)(F)F)nn1	0	x	2	-2	x	x	x
Nn1c(SCC(=O)Nc2ccc(S(=O)(=O)Nc3nccs3)cc2)nnc1-c1ccco1	2	x	-1	5	x	x	x
CNC(=O)COC(=O)C1CCN(S(=O)(=O)c2ccc3c(c2)OCCO3)CC1	0	-10	0	1	8	-5	x
O=C(Cn1nc(-c2ccccc2)ccc1=O)NCCc1ccc(F)cc1	4	x	-4	0	x	x	x
Cc1ccc(NC(=S)N/N=C/c2c(C)[nH]c3ccccc23)cc1	38*	3	1	18	-3	32	38*
COc1ccc(C(C)(C)C)cc1NC(=O)Nc1ccc2c(c1)OCO2	21*	6	2	-4	9	4	6
